Most compounds without a hit are left out; they make up all but 2.6% or so of the library.
MC4R antag cAMP – blocks human MC4R cAMP signaling. AID 540295. 360,000 tested, 0.48% active. inhibition, % at 6.5 µM. MC4R-expressing cells, MTII-stimulated cAMP, LANCE TR-FRET. P32245;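 active means inhibition above its plate's cutoff, the mean of tested wells on that plate plus 3 SD, cut at about 29% in these data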;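 further: 0% = Melanotan II alone and 100% = Melanotan II plus saturating MCL0020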
Target sequence (P32245 whole entry, looked up): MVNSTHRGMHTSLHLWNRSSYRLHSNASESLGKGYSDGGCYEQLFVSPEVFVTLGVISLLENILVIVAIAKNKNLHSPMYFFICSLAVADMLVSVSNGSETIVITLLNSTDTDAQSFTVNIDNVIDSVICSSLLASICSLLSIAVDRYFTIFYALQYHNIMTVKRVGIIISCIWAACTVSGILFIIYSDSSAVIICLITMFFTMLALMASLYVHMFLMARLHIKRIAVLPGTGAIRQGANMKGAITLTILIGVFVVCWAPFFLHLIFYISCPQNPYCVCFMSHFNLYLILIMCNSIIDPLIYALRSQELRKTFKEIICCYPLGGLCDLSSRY
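system = U2OS cells with stable human MC4R expression | also added = Melanotan II challenge after compound preincubation | dosing = one concentration, 6.5 µM nominal | incubation = compound 30 min, challenge 1 h, detection 1 h | measured by = TR-FRET with Eu-cAMP and labeled anti-cAMP, 671 nm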
EP2 mod – modulates human prostaglandin E2 receptor EP2 signaling; P43116; EP2-expressing cells, cAMP HTRF FRET, PGE2 co-stimulation; induction, % at 25 µM; 260,000 tested, 0.83% active; AID 940;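 active means compounds whose cAMP rise, as percent of the full-agonist control response, exceeds 60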;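 further: rat C6 glioma line stably carrying human EP2 under a CMV promoter; the protocol text gives 20 µM as final concentration; 100% = response of wells given 1 µM PGE2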
Target sequence (P43116 whole entry, looked up): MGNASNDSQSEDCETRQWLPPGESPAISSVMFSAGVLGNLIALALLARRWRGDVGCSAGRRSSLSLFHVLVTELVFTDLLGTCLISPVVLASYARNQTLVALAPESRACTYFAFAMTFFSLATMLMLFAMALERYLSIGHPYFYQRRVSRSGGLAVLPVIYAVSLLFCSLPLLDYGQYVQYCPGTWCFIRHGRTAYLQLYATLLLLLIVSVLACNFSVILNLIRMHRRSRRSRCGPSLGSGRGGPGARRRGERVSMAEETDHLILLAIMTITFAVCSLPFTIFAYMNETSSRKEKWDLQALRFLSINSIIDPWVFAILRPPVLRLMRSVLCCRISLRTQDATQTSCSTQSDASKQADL
T cell HTS – T cell immune modulation candidate | AID 2052 | 2C CD8+ T cell-vesicle binding, flow cytometry; active compounds read low | response (vesicle binding), % at 7 µM | 330,000 tested, 0.068% active;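 active means response, share of CD8 T cells binding vesicles, and their 90th percentile fluorescence all below set limits, cut at about 80% in these data, passing the limit was not always enough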;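 further: values below 100% mean blocked vesicle binding to the CD8+ T cells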
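Benchmarks: naked versus QL9-loaded vesicles / Assay system: purified 2C TCR transgenic mouse naive CD8+ T cells / Technique: high-throughput flow cytometry with anti-B7-1 and anti-CD8 staining / Timing: Cell–vesicle co-incubation 1.5 h at 37 °C, staining 20 min on ice / Read-out: percent CD8+ FL2 mean versus row control / Probe or stimulus: QL9-loaded Drosophila micro-vesicles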
MC4R barr agon – activates human MC4R beta-arrestin recruitment | P32245 | U2OS MC4R beta-arrestin complementation, luminescence; percent of melanotan II response, DMSO zero | activation, % at 8.9 µM | 360,000 tested, 0.98% active | AID 540308;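 active means activation above a per-plate cutoff, the mean activation of sample wells on that plate plus 3 SD, cut at about 8% in these data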
Exocytosis inh – lytic granule exocytosis inhibition; 360,000 tested, 0.66% active; AID 651702; TALL-104 LAMP-1 surface exposure, flow cytometry; cells stimulated with thapsigargin and PMA; inhibition, % at 10 µM;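 active means inhibition above about 55%, limit read from the data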
PGE2 EP2 inh – EP2 receptor (human) inhibition; C6 glioma cells expressing human EP2, cAMP TR-FRET; cells stimulated with saturating PGE2; inhibition, % at 25 µM; 260,000 tested, 0.52% active; AID 1422;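 active means percent inhibition above 40 after rounding to a whole number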;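 further: rat C6 glioma host cells with rolipram phosphodiesterase inhibitor present; the protocol text gives 20 µM as final concentration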
* marks the source's active call; other numbers are inactive results; i = inactive; . = not tested or not shown.

SMILES | MC4R antag cAMP | EP2 mod | T cell HTS | MC4R barr agon | Exocytosis inh | PGE2 EP2 inh
Nc1nonc1-n1nnc(C(=O)N/N=C/c2cccnc2)c1CSc1ccc(Cl)cc1 | 2 | . | 147 | 0 | 62* | .
Cc1cccc2cc(C#N)c(N3CCC(C)CC3)nc12 | . | 77* | . | . | . | 12
Cc1ccc(-c2nnc(SCC(=O)NCc3ccc4c(c3)OCO4)o2)cc1 | . | -33 | . | . | . | 6
CCn1c(N2CCC(C(=O)NC3CCCC3)CC2)nc2ccccc21 | . | 63* | . | . | . | .
Cc1cc2c(C)ccc(C)c2nc1SCC(=O)O | . | 79* | . | . | . | 14
CCCCCNC(=O)CSC1=N/C(=C\c2ccc(Cl)c(Cl)c2)C(=O)N1CC | -3 | 7 | 400 | -3 | -2 | 16
Cc1cccc(/C=C2/Sc3ccc(C(=O)NCCCN4CCOCC4)cc3NC2=O)c1 | 5 | . | 376 | -2 | 60* | .
N=C1C(c2nc3ccccc3s2)=C(O)CN1NC(=O)c1c[nH]c2ccccc12 | 2 | 14 | 570 | 7 | 21 | 7
CC(=O)Nc1nc(COc2ccccc2)cs1 | 18 | -3 | 453 | -1 | -2 | 8
c1cc(N2CCCCC2)nc(N2CCCCC2)n1 | -1 | . | . | -1 | -10 | .
O=C1OC2(c3ccc(O)cc3Oc3cc(O)ccc32)c2c1c(-c1ccccc1)c(-c1ccccc1)c(-c1ccccc1)c2-c1ccccc1 | . | 5 | . | . | . | 45*
CN(C)C(=O)c1cccc(-c2cc(NC=O)c3ncc(-c4ccc(F)cc4)n3c2)c1 | 6 | . | . | 3 | 4 | .
Cc1cc(-c2nnnn2-c2ccc(F)cc2)no1 | 6 | -5 | 352 | 1 | -14 | 5
COc1ccccc1C(=O)N1CCN(C(=O)Cc2ccccc2)CC1 | 2 | . | 366 | -3 | 17 | .
COc1ccc(C(=O)CCC(C)(C)[N+](=O)[O-])cc1OC | 5 | -13 | 60* | 0 | -6 | 8
COc1ccc(/C=C2\SC(=O)N(CC(=O)Nc3ccc(F)cc3)C2=O)cc1O | 11 | . | 154 | 9.2* | -9 | .
COc1ccc(C)cc1C1=CC(=O)C[C@H](c2ccc(F)cc2)C1 | 2 | . | 383 | -2 | -3 | .
CC1(C)O[C@H]2[C@@H](O1)[C@@H](On1nnc3ccc(Cl)cc31)O[C@@H]2[C@@H]1COC(C)(C)O1 | . | 26 | . | . | . | 52*
CCSc1nc(-c2cccs2)nc2ccccc12 | -2 | 64* | 206 | 1 | 4 | 5
N#C/C(=C\c1ccc([N+](=O)[O-])o1)c1nc2ccccc2[nH]1 | . | -11 | 406 | . | . | 69*
O=C(NCCc1c[nH]c2ccccc12)c1ccccc1 | 1 | . | 173 | -1 | 1 | .
CCOC(=O)Cc1csc(NC(=O)CCCc2ccccc2)n1 | 1 | . | 0.0* | -2 | 1 | .
OC(c1cc(C(F)(F)F)nc2c(C(F)(F)F)cccc12)C1CCCCN1 (configuration not stated) | 3 | -22 | i | 4 | 4 | 16
CC(C)=CCc1c(O)cc2c(=O)c3ccc(O)cc3oc2c1O | -25 | . | 460 | 1 | 2 | 21
C#CCOCCOCCOCCNc1nc(N2CCN(C(=O)CCCCCCCCCCNC(=O)Cn3cc(CCCCCN)nn3)CC2)nc(N2CCN(C(=O)CCCCCCCCCCNC(=O)[C@@H](CCSC)n3cc(CCO)nn3)CC2)n1 | 19 | . | 465 | 1 | 65* | .
SMILES | MC4R antag cAMP | EP2 mod | T cell HTS | MC4R barr agon | Exocytosis inh | PGE2 EP2 inh
CCc1cc2cc3c(cc2nc1SCC(=O)Nc1nc2c(s1)CCCC2)OCO3 | . | 77* | . | . | . | 23
CN(C)CCNC(=O)c1cccc(-c2cnc3c(NC=O)cc(-c4ccccc4F)cn23)c1 | -4 | . | . | 0 | 0 | .
COc1ccc(-c2nc(NC(=O)c3ccc(OCC(=O)Nc4ccc(F)cc4)c(OC)c3)sc2C)cc1 | 4 | 34 | 228 | 45* | 3 | 10
CC(=O)OCCCNc1cc(Sc2ccc(Cl)cc2)c2nonc2c1[N+](=O)[O-] | -4 | 4 | 186 | -1 | 64* | 0
CCN(CC)c1nc(Nc2ccc([N+](=O)[O-])cc2)nc(N(CC)CC)n1 | 13 | . | 276 | -1 | 107* | .
Cc1ccc2[nH]c(=O)c(CN(Cc3cccs3)Cc3nnnn3C3CCCC3)cc2c1 | . | 75* | . | . | . | 15
COc1ccccc1-n1c(CCC(=O)O)ccc1-c1ccccc1 | 5 | . | 350 | -1 | -3 | .
CC(C)(C)OC(=O)N1CCCC(C(=O)Nc2cccc(C(=O)N3CCOCC3)c2)C1 (configuration not stated) | 1 | . | . | 0 | -4 | .
CN(C)S(=O)(=O)c1ccc(Nc2nc(C3CC3)nc3c2nnn3Cc2ccccc2Cl)cc1 | 6 | -12 | 156 | 0 | 1 | 4
O=C(N/N=C/C(Cl)=C\c1ccccc1)c1cccs1 | 12 | -31 | 282 | -1 | 11 | 7
Cc1ccc(C(=O)NCC(=O)OCc2nnc(-c3ccc([N+](=O)[O-])cc3)o2)cc1 | 3 | . | . | -1 | -1 | .
Cc1ccc(C)c(S(=O)(=O)Nc2cc(SCC(=O)O)c(O)c3ccccc23)c1 | -5 | 10 | 799 | -3 | 78* | 6
COc1ccc(CCC(=O)Nc2cc(Cl)ccc2N2CCN(C)CC2)cc1 | . | -33 | 282 | . | . | 4
CCc1cc2c(C)cc(C)cc2nc1SCC(=O)Nc1cc(C)on1 | 18 | 35 | 246 | 0 | -2 | 5
CCC(C)(C)NC(=O)C(c1cccc(OC)c1OC)N(Cc1ccc(OC)cc1)C(=O)CCC(=O)Nc1cc(C)on1 (configuration not stated) | 9 | . | 195 | 1 | 2 | .
Cc1cccn2c(=O)c(/C=C(\C#N)C(=O)NC3CCS(=O)(=O)C3)c(Oc3ccc(F)cc3)nc12 (configuration not stated) | -2 | . | 320 | 0 | 74* | .
COc1ccc(N=C2S/C(=C\c3ccc(N4CCOCC4)o3)C(=O)N2CCc2c[nH]c3ccccc23)cc1 | 14 | 23 | 27 | 3 | 82* | 7
Cc1cc(=O)oc2cc(OCC(=O)NCCc3c[nH]c4ccc(F)cc34)ccc12 | 3 | . | 438 | 2 | 0 | .
O=C(Nc1ccc(-c2nnc3n2CCCCC3)cc1)c1cc2ccccc2o1 | 6 | -14 | 121 | -1 | -2 | 14
O=C(COC(=O)c1cnccn1)NCCc1ccc(Cl)cc1 | 4 | . | . | -2 | -2 | .
Cc1nc2ncccn2c1-c1csc(Nc2ccccc2)n1 | 15 | -46 | 97 | 1 | 0 | 4
CCc1c(C(=O)Nc2ccc(OC)cc2)[nH]c(C)c1C(C)=O | -4 | -8 | 290 | -3 | -2 | 7
COc1ccccc1N1CCN(C(=O)c2sc3ncn(CC(=O)N4CCC(C)CC4)c(=O)c3c2C)CC1 | 3 | . | 272 | -2 | -3 | .
COc1ccccc1OCC(=O)Nc1nnc(-c2ccco2)s1 | -2 | 2 | . | -3 | 1 | .

Compound activity as filed in PubChem.
